From ChEMBL document CHEMBL2331279, “Rational design and synthesis of 4-substituted 2-pyridin-2-ylamides with inhibitory effects on SH2 domain-containing inositol 5'-phosphatase 2 (SHIP2)” (Eur J Med Chem, 2013)
The source made the active and inactive calls. The rule behind the calls is not given here.

Assays:
[1] = test system: Mus musculus; assay: Antidiabetic activity in db/db mouse assessed as decrease in glucose intolerance at 300 mg/kg, po bid for 10 days by glucose tolerance test; format: functional, organism-based; design: dose 300 mg/kg
How it was run: (§1)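 Male mice, 8 weeks old, dosed orally twice daily with 300 mg/kg in 0.5% methylcellulose, or vehicle, for 13 days (C57BL/6J) or 10 days (db/db). After a 6 h fast, glucose 2 g/kg given ip. Tail-vein blood sampled at set times and plasma glucose measured by glucometer. AUC calculated. Mean ± SE, n=5-8; ANOVA with Bonferroni test versus vehicle.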

[2] = test system: Mus musculus; assay: Toxicity in C57BL/6J mouse assessed as effect on glucose tolerance at 300 mg/kg, po bid for 13 days by glucose tolerance test; format: organism-based; design: dose 300 mg/kg, route oral; details: in vivo, 312 h; how it was run: as §1
[3] = test system: Mus musculus; assay: Antidiabetic activity in db/db mouse assessed as decrease in glucose area under curve at 300 mg/kg, po bid for 10 days by glucose tolerance test relative vehicle treated control; format: functional; details: 240 h; how it was run: as §1
[4] = test system: Mus musculus; assay: Antidiabetic activity in db/db mouse assessed as fasting plasma glucose level at 300 mg/kg, po bid for 12 to 13 days measured on day 12 to 13 (reference value: 106 +/-6 mg/dl); format: functional
[5] = test system: Mus musculus; assay: Decrease in PEPCK gene expression in db/db mouse liver at 300 mg/kg, po bid for 12 to 13 days by real time RT-PCR analysis; format: functional, organism-based; design: dose 300 mg/kg
How it was run: (§2)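 db/db mice dosed orally twice daily with 300 mg/kg or vehicle for 12-13 days, then fasted overnight and liver removed. Gluconeogenic gene mRNA measured by SYBR-green real-time PCR and expressed as fold change versus vehicle. Mean ± SE, n=7-8; ANOVA with Bonferroni test.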

[6] = test system: Mus musculus; assay: Antidiabetic activity in db/db mouse assessed as serum insulin level at 300 mg/kg, po bid for 12 to 13 days measured on day 12 to 13 (reference value: 7.30 +/-1.10 ng/ml); format: functional
[7] = target: T1, Phosphatidylinositol 3,4,5-trisphosphate 5-phosphatase 2 (Rattus norvegicus) (UniProt Q9WVR3); assay: Inhibition of SHIP2 in TNF alpha-treated Sprague-Dawley rat cortical neuron assessed as potentiation of insulin-stimulated Akt phosphorylation at Thr308 at 10 uM treated for 15 mins after TNF alpha challenge for 3 days and prior to insulin stimulation measured after 5 mins by Western blot analysis relative to untreated control
T1 sequence (whole entry): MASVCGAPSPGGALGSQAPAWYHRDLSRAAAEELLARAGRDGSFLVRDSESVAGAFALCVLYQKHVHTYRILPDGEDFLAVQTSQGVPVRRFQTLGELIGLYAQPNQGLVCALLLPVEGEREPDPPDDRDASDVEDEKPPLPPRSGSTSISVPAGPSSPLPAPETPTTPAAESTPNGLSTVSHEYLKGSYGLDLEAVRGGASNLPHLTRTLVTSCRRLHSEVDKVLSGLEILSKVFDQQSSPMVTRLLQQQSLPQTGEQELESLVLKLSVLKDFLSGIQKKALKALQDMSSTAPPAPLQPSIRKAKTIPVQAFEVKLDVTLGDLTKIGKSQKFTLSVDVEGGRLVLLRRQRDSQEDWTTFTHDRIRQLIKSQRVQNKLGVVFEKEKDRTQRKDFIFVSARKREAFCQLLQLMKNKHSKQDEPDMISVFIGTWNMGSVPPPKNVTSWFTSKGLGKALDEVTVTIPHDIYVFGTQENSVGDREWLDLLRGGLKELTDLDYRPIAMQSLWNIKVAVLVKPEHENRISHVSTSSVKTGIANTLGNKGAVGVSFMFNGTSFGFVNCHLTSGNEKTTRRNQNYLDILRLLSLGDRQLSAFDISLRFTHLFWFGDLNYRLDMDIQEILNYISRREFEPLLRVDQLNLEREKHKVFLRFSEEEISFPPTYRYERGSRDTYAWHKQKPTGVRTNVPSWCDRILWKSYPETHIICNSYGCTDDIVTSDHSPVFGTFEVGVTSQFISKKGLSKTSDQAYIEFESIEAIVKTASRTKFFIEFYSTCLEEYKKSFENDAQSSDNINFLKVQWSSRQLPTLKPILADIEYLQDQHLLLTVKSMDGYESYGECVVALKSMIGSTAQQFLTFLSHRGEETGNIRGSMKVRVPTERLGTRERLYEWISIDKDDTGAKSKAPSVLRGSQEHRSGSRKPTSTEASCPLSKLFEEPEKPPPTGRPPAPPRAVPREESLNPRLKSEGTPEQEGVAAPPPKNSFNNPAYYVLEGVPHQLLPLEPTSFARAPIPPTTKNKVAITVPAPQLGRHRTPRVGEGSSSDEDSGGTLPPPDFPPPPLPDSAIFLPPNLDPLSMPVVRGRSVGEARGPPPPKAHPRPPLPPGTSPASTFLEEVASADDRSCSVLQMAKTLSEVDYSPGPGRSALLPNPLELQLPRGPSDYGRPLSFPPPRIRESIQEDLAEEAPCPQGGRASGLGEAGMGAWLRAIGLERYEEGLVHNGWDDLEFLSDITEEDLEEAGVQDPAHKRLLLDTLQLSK

[8] = test system: Mus musculus; assay: Toxicity in db/db mouse assessed as food intake at 300 mg/kg, po bid for 12 to 13 days measured on day 10 (reference value: 6.06 +/-0.36 gms/day); format: organism-based; design: dose 300 mg/kg, route oral; details: in vivo
[9] = test system: Mus musculus; assay: Antidiabetic activity in db/db mouse assessed as decrease in HOMA-R index of insulin resistance at 300 mg/kg, po bid for 12 to 13 days; format: functional, organism-based; design: dose 300 mg/kg
[10] = test system: Mus musculus; assay: Decrease in glucose-6-phosphatase gene expression in db/db mouse liver at 300 mg/kg, po bid for 12 to 13 days by real time RT-PCR analysis; format: functional, organism-based; design: dose 300 mg/kg; how it was run: as §2
[11] = test system: Mus musculus; assay: Toxicity in C57BL/6J mouse assessed as fasting plasma glucose level at 300 mg/kg, po bid for 12 to 13 days measured on day 15 (reference value: 78 +/-6 mg/dl); format: organism-based; design: dose 300 mg/kg, route oral; details: in vivo

fold change (FC) [7]	Structure (SMILES)	inhibition [1]	Activity [2]	inhibition in vivo at 300 mg/kg [3] [%]	Activity [4] [mg/dL]	inhibition [5]	Activity [6] [ng/mL]	Activity [8] [g/day]	inhibition [9]	inhibition [10]	Activity [11] [mg/dL]
2.2	O=C(Cc1c(F)cccc1F)Nc1cc(OCc2ccc(Cl)cc2)ccn1	Active	Non-toxic	16	83	Active	6.86	5.34	Active	Active	88
1.5	C[C@H](NC(=O)c1sccc1OCc1ccc(Cl)cc1)c1ccccc1	Active	Non-toxic	14	77	Active	9.95	6.5	Active	Active	87
